Converted amounts (≈) assume the structure as drawn.
Legend:
P388 [1] = assay: In vitro inhibition against P-388 mouse leukemia cells using growth inhibition assay at the concentration of 12.5 ug/mL; assay type: functional
Summary of the method: (§1)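 P-388 mouse leukemia cells in culture, by the National Cancer Institute protocol. Tested at 6.25-100 μg/mL and reported as percent growth inhibition. Carbocyclic adenosine is the positive control.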

P388 [2] = assay: In vitro inhibition against P-388 mouse leukemia cells using growth inhibition assay at the concentration of 6.25 ug/mL; assay type: functional; summary of the method: as §1
P388 [3] = assay: In vitro inhibition against P-388 mouse leukemia cells using growth inhibition assay at the concentration of 25 ug/mL; assay type: functional; summary of the method: as §1
MDCK [4] = assay: In vitro antiviral activity against influenza virus (type A0/PR/8/34) in Madin-Darby canine kidney (MDCK) host cell cultures; assay type: functional, Canis lupus familiaris
Vero [5] = assay: In vitro minimum drug concentration that inhibited herpes simplex virus type 1 (E-377 strain)-induced cytopathogenic effects by 50% in vero cell cultures; assay type: functional; conditions: Chlorocebus sabaeus, read-out: ID50 (the source's name)
Summary of the method: (§2)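 CPE inhibition assay with HSV-1 strain E-377 replicating in Vero cells. ID50 is the minimum concentration (μg/mL) inhibiting CPE by 50%, from regression with semilog curve fitting. MTC is the minimum concentration (μg/mL) giving any cytotoxicity. TI is MTC divided by ID50.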

Vero [6] = assay: Minimum concentration (ug/mL) for in vitro antiviral activity against herpes simplex virus type 1 (E-377 strain) in Vero host cell cultures; assay type: functional, Chlorocebus sabaeus; summary of the method: as §2
P388 [7] = assay: In vitro inhibition against P-388 mouse leukemia cells using growth inhibition assay at the concentration of 100 ug/mL; assay type: functional; summary of the method: as §1
Vero [8] = assay: (§3) In vitro antiviral activity against herpes simplex virus type 1 (E-377 strain) in Vero host cell cultures; assay type: functional, Chlorocebus sabaeus; summary of the method: as §2
Vero [9] = assay: In vitro antiviral activity against herpes simplex virus type 1 (E-377 strain) in Vero host cell cultures (MTC/ID50); assay type: functional, Chlorocebus sabaeus; summary of the method: as §2
P388 [10] = assay: In vitro inhibition against P-388 mouse leukemia cells using growth inhibition assay at the concentration of 50 ug/mL; assay type: functional; summary of the method: as §1
Vero [11] = assay: as §3; assay type: functional; conditions: Chlorocebus sabaeus, read-out: ID50 (the source's name); summary of the method: as §2
MRC5 [12] = assay: Cytotoxicity against MRC5 (human diploid embryonic lung cells) cell monolayer cultures by using MTT [3-(4,5-Dimethylthiazol-2-yl)-2,5-diphenyltetrazolium bromide]assay at the concentration of 320 uM; assay type: functional
Summary of the method: (§4)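 MRC5 human diploid embryonic lung cell monolayers. Cytotoxicity is quantified by host-cell mitochondrial reduction of MTT to MTT formazan. It was run alongside the HCMV yield reduction assay.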

Vero [13] = assay: as §3; assay type: functional, Chlorocebus sabaeus; remark: listed apart in the source
Summary of the method: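 CPE-inhibition assay: HSV-1 strain E-377 replicating in African green monkey kidney (Vero) cells. ID50 is the minimum drug concentration (μg/mL) giving 50% CPE inhibition, taken from semilog regression curve fitting. Cytotoxicity was scored as the minimum concentration (μg/mL) showing any toxicity (MTC). TI = MTC/ID50.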

MRC5 [14] = assay: Effect of compound on yields of human cytomegalovirus (HCMV) in MRC5 (human diploid embryonic lung cells)cell monolayer cultures at the concentration of 32 uM; assay type: functional
Summary of the method: (§5)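 Virus yield reduction assay with HCMV strain Ad169, passaged, titrated and assayed in MRC5 human diploid embryonic lung cells. Virus yields are read as PFU. Includes a virus control and a DHPG positive control.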

MRC5 [15] = assay: Effect of compound on yields of human cytomegalovirus (HCMV) in MRC5 (human diploid embryonic lung cells)cell monolayer cultures at the concentration of 10 uM; assay type: functional; summary of the method: as §5
MRC5 [16] = assay: Effect of compound treatment on yields of human cytomegalovirus (HCMV) in MRC5 (human diploid embryonic lung cells)cell monolayer cultures at the concentration of 1000 uM; assay type: functional; summary of the method: as §5
MRC5 [17] = assay: Cytotoxicity against MRC5 (human diploid embryonic lung cells)cell monolayer cultures at the concentration of 1000 uM; Slightly toxic; assay type: functional, cell-based
MRC5 [18] = assay: Cytotoxicity against MRC5 (human diploid embryonic lung cells)cell monolayer cultures at the concentration of 32 uM; assay type: functional
MRC5 [19] = assay: Effect of compound on yields of human cytomegalovirus (HCMV) in MRC5 (human diploid embryonic lung cells)cell monolayer cultures at the concentration of 100 uM; assay type: functional; summary of the method: as §5
MRC5 [20] = assay: Cytotoxicity against MRC5 (human diploid embryonic lung cells)cell monolayer cultures at the concentration of 100 uM; assay type: functional
MRC5 [21] = assay: Effect of compound on yields of human cytomegalovirus (HCMV) in MRC5 (human diploid embryonic lung cells)cell monolayer cultures at the concentration of 3.2 uM; assay type: functional; summary of the method: as §5
MRC5 [22] = assay: Effect of compound on yields of human cytomegalovirus (HCMV) in MRC5 (human diploid embryonic lung cells)cell monolayer cultures at the concentration of 320 uM; assay type: functional; summary of the method: as §5
MRC5 [23] = assay: Effect of compound on yields of human cytomegalovirus (HCMV) in MRC5 (human diploid embryonic lung cells)cell monolayer cultures at the concentration of 0 uM; assay type: functional; summary of the method: as §5
MRC5 [24] = assay: Cytotoxicity against MRC5 (human diploid embryonic lung cells) cell monolayer cultures at the concentration of 320 uM; Slightly toxic; assay type: functional, cell-based
MRC5 [25] = assay: Cytotoxicity against MRC5 (human diploid embryonic lung cells)cell monolayer cultures by using MTT [3-(4,5-Dimethylthiazol-2-yl)-2,5-diphenyltetrazolium bromide]assay at the concentration of 100 uM; assay type: functional; summary of the method: as §4
MRC5 [26] = assay: Cytotoxicity against MRC5 (human diploid embryonic lung cells)cell monolayer cultures by using MTT [3-(4,5-Dimethylthiazol-2-yl)-2,5-diphenyltetrazolium bromide]assay at the concentration of 32 uM; assay type: functional; summary of the method: as §4
MRC5 [27] = assay: Cytotoxicity against MRC5 (human diploid embryonic lung cells) cell monolayer cultures by using MTT [3-(4,5-Dimethylthiazol-2-yl)-2,5-diphenyltetrazolium bromide]assay at the concentration of 1000 uM; assay type: functional; summary of the method: as §4
MDCK [28] = assay: Minimum concentration (ug/mL) for in vitro antiviral activity against influenza virus (type A0/PR/8/34) in Madin-Darby canine kidney (MDCK) host cell cultures; assay type: functional, Canis lupus familiaris
Summary of the method: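 MDCK host cell cultures infected with influenza A0/PR/8/34, scored for inhibition of virus-induced cytopathogenic effect (CPE). ID50 is the minimum drug concentration (μg/mL) that cut CPE by 50%, from semilog regression curve fitting. MTC is the minimum concentration (μg/mL) at which any cytotoxicity was seen. Therapeutic index is MTC divided by ID50.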

Nc1nc(N)c2ncn(C3CC(CO)C(O)C3O)c2n1 (stereo not drawn)
inhibition at 12.5 µg/mL (P388 [1]): 0%
inhibition at 6.25 µg/mL (P388 [2]): 0%
inhibition at 25 µg/mL (P388 [3]): 0%
Virus rating (MDCK [4]): 0
IC50 (Vero [5]): 195 µg/mL (≈ 696 µM)
MTC (Vero [6]): 280.3 µg/mL
inhibition at 100 µg/mL (P388 [7]): 42.3%
Virus rating (Vero [8]): 0.6 VR
Therapeutic index (Vero [9]): 1.4
inhibition at 50 µg/mL (P388 [10]): 11.3%

Nc1ncnc2c1ncn2[C@@H]1C[C@H](CO)[C@@H](O)[C@H]1O [ARISTEROMYCIN]
inhibition at 12.5 µg/mL (P388 [1]): 100%
inhibition at 6.25 µg/mL (P388 [2]): 100%
inhibition at 25 µg/mL (P388 [3]): 100%
inhibition at 100 µg/mL (P388 [7]): 100%
inhibition at 50 µg/mL (P388 [10]): 100%

Nc1ncnc2c1ncn2[C@@H]1O[C@H](CO)[C@@H](O)[C@@H]1O [VIDARABINE]
IC50 (Vero [11]): 4.8 µg/mL (≈ 18 µM)
MTC (Vero [6]): 26.8 µg/mL
Virus rating (Vero [8]): 2.4
Therapeutic index (Vero [9]): 5.6

Nc1nc(O)c2ncn(C3CC(CO)C(O)C3O)c2n1 (stereo not drawn)
Control (MRC5 [12]): 93%
TI (Vero [13]): >3.6
HCMV yield (MRC5 [14]): 4.2 log10 pfu/mL
HCMV yield reduction (MRC5 [14]): 1.2 log10 pfu/mL
HCMV yield (MRC5 [15]): 4.8 log10 pfu/mL
HCMV yield reduction (MRC5 [15]): 0.6 log10 pfu/mL
HCMV yield (MRC5 [16]): < 0.6 log10 pfu/mL
HCMV yield reduction (MRC5 [16]): > 4.8 log10 pfu/mL
Gross morphology (MRC5 [17]): Toxic
inhibition at 12.5 µg/mL (P388 [1]): 9.1%
Gross morphology (MRC5 [18]): 0
HCMV yield (MRC5 [19]): 3.7 log10 pfu/mL
HCMV yield reduction (MRC5 [19]): 1.7 log10 pfu/mL
inhibition at 6.25 µg/mL (P388 [2]): 0%
IC50 (Vero [11]): 83.4 µg/mL (≈ 297 µM)
Gross morphology (MRC5 [20]): 0
inhibition at 25 µg/mL (P388 [3]): 42.1%
Virus rating (MDCK [4]): 0
HCMV yield (MRC5 [21]): 4.9 log10 pfu/mL
HCMV yield reduction (MRC5 [21]): 0.5 log10 pfu/mL
HCMV yield (MRC5 [22]): 2.5 log10 pfu/mL
HCMV yield reduction (MRC5 [22]): 2.9 log10 pfu/mL
HCMV yield (MRC5 [23]): 5.4 log10 pfu/mL
MTC (Vero [6]): >299.3 µg/mL
inhibition at 100 µg/mL (P388 [7]): 71.6%
Gross morphology (MRC5 [24]): Toxic
Virus rating (Vero [8]): 2.1
Control (MRC5 [25]): 97%
Control (MRC5 [26]): 103%
Control (MRC5 [27]): 88%
inhibition at 50 µg/mL (P388 [10]): 58.4%

Nc1nc(O)c2nnn(C3CC(CO)C(O)C3O)c2n1 (stereo not drawn)
inhibition at 12.5 µg/mL (P388 [1]): 0%
inhibition at 6.25 µg/mL (P388 [2]): 0%
inhibition at 25 µg/mL (P388 [3]): 5%
Virus rating (MDCK [4]): 0.2
MTC (Vero [6]): 300.3 µg/mL
inhibition at 100 µg/mL (P388 [7]): 63.9%
Virus rating (Vero [8]): 0
MTC (MDCK [28]): 95 µg/mL
inhibition at 50 µg/mL (P388 [10]): 27.4%

Nc1nc(Cl)c2nnn(C3CC(CO)C(O)C3O)c2n1 (stereo not drawn)
inhibition at 12.5 µg/mL (P388 [1]): 0%
inhibition at 6.25 µg/mL (P388 [2]): 0%
inhibition at 25 µg/mL (P388 [3]): 14.2%
Virus rating (MDCK [4]): 0.3
MTC (Vero [6]): 300.7 µg/mL
inhibition at 100 µg/mL (P388 [7]): 99.1%
Virus rating (Vero [8]): 0
MTC (MDCK [28]): >256.3 µg/mL
inhibition at 50 µg/mL (P388 [10]): 40.1%
